Consider seven compounds from publication PMC3931004 (The Biochemical journal, 2013).

The IC50 is the point on the concentration scale where inhibition reaches its midpoint.

In one experiment the test system is NIH 3T3 cells. Briefly: [3H]inositol lipid and inositol phosphate levels in NIH 3T3 cells by HPLC. The experiment is classed as cell-based. An outline of the steps: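 NIH 3T3 cells in DMEM with 10 % FBS and 1 mM pyruvate (37 °C, 5 % CO2), [3H]inositol-labelled, serum-starved 3 h in Hepes-buffered saline-glucose medium pH 7.4. Treatment: vehicle or PDGF for 5 min, or fresh medium with or without 0.2 M sorbitol. Reactions quenched; lipids or inositol phosphates extracted and quantified by HPLC as % of total. PDGF data: mean ± S.E.M., three experiments.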

Experiment [1] has as its target Akt^PH (human recombinant AKT1) (Homo sapiens, UniProt P31749). In words: SPR ligand competition: Akt binding to vesicular PtdIns.
In the next experiment the target is T1, PBD1 of PPIP5K1 (Homo sapiens, UniProt Q6PFW1).
T1 sequence (Q6PFW1 382-917): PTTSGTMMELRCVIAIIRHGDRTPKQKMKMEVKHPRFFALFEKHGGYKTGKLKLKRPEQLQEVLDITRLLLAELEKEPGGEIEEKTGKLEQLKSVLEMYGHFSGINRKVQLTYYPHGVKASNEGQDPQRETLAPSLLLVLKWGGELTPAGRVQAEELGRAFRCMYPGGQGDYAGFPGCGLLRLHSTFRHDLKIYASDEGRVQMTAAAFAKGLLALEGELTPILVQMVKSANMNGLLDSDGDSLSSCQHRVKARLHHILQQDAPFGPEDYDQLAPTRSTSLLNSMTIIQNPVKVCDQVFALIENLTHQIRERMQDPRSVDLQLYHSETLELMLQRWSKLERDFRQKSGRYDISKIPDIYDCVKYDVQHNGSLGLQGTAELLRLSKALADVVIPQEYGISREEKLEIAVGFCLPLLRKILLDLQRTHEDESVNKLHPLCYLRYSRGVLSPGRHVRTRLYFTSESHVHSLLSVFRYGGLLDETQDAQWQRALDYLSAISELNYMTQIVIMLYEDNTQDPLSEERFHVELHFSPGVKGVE
In words: SPR ligand competition: PBD1 binding to vesicular PtdIns. Particulars: for fold lower affinity for PBD1 than InsP6 and 5-InsP7: from IC50 values.

The target in the next experiment is SIN1^PH (Homo sapiens, UniProt Q9BPZ7). Briefly: SPR ligand competition: SIN1^PH binding to vesicular PtdIns.
SIN1^PH, sequence (Q9BPZ7 358-522): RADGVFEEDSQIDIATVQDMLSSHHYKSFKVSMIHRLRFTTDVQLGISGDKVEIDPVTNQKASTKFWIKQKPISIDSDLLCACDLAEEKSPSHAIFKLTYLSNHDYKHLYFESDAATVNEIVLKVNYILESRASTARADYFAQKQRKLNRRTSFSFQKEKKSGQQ
The next experiment has as its system mouse embryo fibroblasts. The following applies: 5 min stimulation with IGF-1, serum starved overnight; cited from earlier work.
The target in another experiment is T2, GRP1^PH (Mus musculus, UniProt O08967).
T2 sequence (O08967 261-387 limits assumed): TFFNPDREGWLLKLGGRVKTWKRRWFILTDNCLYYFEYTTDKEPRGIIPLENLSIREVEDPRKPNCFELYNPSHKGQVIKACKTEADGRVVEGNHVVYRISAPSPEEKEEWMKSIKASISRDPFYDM
In words: SPR ligand competition: GRP1^PH association with PtdIns. The experiment is classed as binding. The following applies: Supplementary Figure S2. An outline of the steps:
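GRP1 PH domain expressed in E. coli BL21(DE3) at 37 °C in ampicillin LB, induced overnight at 25 °C with 1 mM IPTG at D600 0.6, lysed in imidazole-containing Hepes pH 8 buffer. SPR: protein injected at 5 μl/min over immobilized PtdIns(3,4,5)P3-containing lipid vesicles in 100 mM KCl, 10 mM NaH2PO4, 1 mM MgCl2, 25 mM Hepes pH 7.2. Signal corrected against control vesicles lacking the phosphoinositide.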

The mark [2] stands for this setting: 30 min hyperosmotic stress, 0.2 M sorbitol.

Akt^PH (human recombinant AKT1), sequence (P31749 5-108 limits assumed): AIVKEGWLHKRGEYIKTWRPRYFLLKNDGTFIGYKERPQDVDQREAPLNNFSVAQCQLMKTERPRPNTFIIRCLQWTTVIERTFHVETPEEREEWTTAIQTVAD

With `OC[C@@H](O)[C@@H](O)[C@H](O)[C@@H](O)CO` [sorbitol], in the experiment on NIH 3T3 cells (setting [2]), the “elevation of PtdIns(3,4,5)P3 levels” value is on record as 4.5 fold and the “increase in InsP8 concentration” value was determined as 4.5 fold.

Regarding `O=P(O)(O)O[C@H]1[C@H](OP(=O)(O)O)[C@@H](OP(=O)(O)O)[C@H](OP(=O)(O)O)[C@@H](OP(=O)(O)O)[C@H]1OP(=O)(O)O` [InsP6], the IC50 in experiment [1] was found to be 14 µM; on PBD1 of PPIP5K1 it was 7 µM; at SIN1^PH, 6 µM.

Consider IGF-1: insulin-like growth factor 1, for which the “increase in levels of InsP6 and InsP7” value with mouse embryo fibroblasts was 2 fold.

Turning to `O=P(O)(O)O[C@@H]1[C@@H](OP(=O)(O)O)[C@H](OP(=O)(O)OP(=O)(O)O)[C@@H](OP(=O)(O)O)[C@H](OP(=O)(O)OP(=O)(O)O)[C@@H]1OP(=O)(O)O` [InsP8, bis-diphosphoinositol tetrakisphosphate], the IC50 in experiment [1] is > 50 µM; on PBD1 of PPIP5K1, 32 µM; on SIN1^PH, > 100 µM. The “fold lower affinity for PBD1 than InsP6 and 5-InsP7” value on PBD1 of PPIP5K1 is on record as 6–7 fold.

`O=P(O)(O)O[C@@H]1[C@@H](OP(=O)(O)O)[C@@H](OP(=O)(O)O)[C@@H](OP(=O)(O)OP(=O)(O)O)[C@H](OP(=O)(O)O)[C@H]1OP(=O)(O)O` [1-InsP7]: the IC50 in experiment [1] was 45 µM; on PBD1 of PPIP5K1, 43 µM; at SIN1^PH, > 100 µM. Besides, the “fold lower affinity for PBD1 than InsP6 and 5-InsP7” value at PBD1 of PPIP5K1 is recorded as 6–7 fold.

As for `O=P(O)(O)O[C@H]1[C@@H](OP(=O)(O)O)[C@H](OP(=O)(O)O)[C@@H](OP(=O)(O)OP(=O)(O)O)[C@H](OP(=O)(O)O)[C@H]1OP(=O)(O)O` [5-InsP7], the IC50 in experiment [1] was 7 µM; at PBD1 of PPIP5K1 it was 5 µM; on SIN1^PH, 3.7 µM. Moreover, on GRP1^PH, the “inhibition of GRP1^PH association with PtdIns(3,4,5)P3, relative potency” value is recorded as “only marginally more potent than InsP6”.

For PDGF, the “increase in levels of PtdIns(3,4,5)P3” value in the experiment on NIH 3T3 cells (5 min stimulation with 50 ng/ml PDGF, 3 h serum starved) came to 2 fold.
